# The source made the active and inactive calls. The calls are words filed in the database; no cut-off is given here.
# Experiments:
# [1] = tested on: Mycolicibacterium fortuitum; assay: Antibacterial activity against Mycobacterium fortuitum PCM 672 assessed as growth inhibition up to 250 ug/mL after 48 hrs by microplate Alamar blue assay; format: functional, organism-based
# In short: (§1)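 M. fortuitum PCM 672 pre-grown in liquid 79 medium at 37°C for 24 h under aerobic conditions, then diluted to about 2 x 10^5 cfu/mL. Compounds were DMSO stocks (1 mg/mL) diluted in medium, tested at 0.97-250 µg/mL. Incubated at 37°C for 48 h, then Alamar Blue plus 20% Tween 80 added for 2 h more. Read by fluorescence. MIC was the lowest concentration preventing the blue-to-pink change (≥90% growth inhibition). Run two or three times; means and standard error reported.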
# [2] = tested on: Mycobacterium tuberculosis; assay: Antibacterial activity against Mycobacterium tuberculosis H37Rv assessed as growth inhibition up to 250 ug/mL by BACTEC 460 radiometric assay; format: functional, organism-based
# [3] = tested on: Cutibacterium acnes; assay: Antibacterial activity against Propionibacterium acnes PCM 2400 assessed as growth inhibition up to 250 ug/mL after 48 hrs by microplate Alamar blue assay; format: functional, organism-based
# [4] = tested on: Mycolicibacterium fortuitum; assay: Antibacterial activity against Mycobacterium fortuitum PCM 672 assessed as growth inhibition after 48 hrs by microplate Alamar blue assay; format: functional; settings: PCM 672, 48 h; in short: as §1
# [5] = tested on: Mycobacterium avium; assay: Antibacterial activity against Mycobacterium avium assessed as growth inhibition at 12.5 ug/mL relative to control; format: functional, organism-based
# [6] = tested on: Mycobacterium tuberculosis; assay: Antibacterial activity against Mycobacterium tuberculosis H37Rv assessed as growth inhibition by BACTEC 460 radiometric assay; format: functional
# In short: (§2)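 Serial dilutions started at 6.25 μg/mL against H37Rv in BACTEC 12B medium, read on the BACTEC 460 radiometric system. MIC was taken as the lowest concentration inhibiting 99% of the inoculum.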
# [7] = Selectivity index, ratio of IC50 for African green monkey Vero cells to MIC99 for Mycobacterium tuberculosis H37Rv; format: functional
# In short: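 Cytotoxicity was measured in VERO cells by serial dilution starting at 10× MIC where solubility in culture medium allowed, giving an IC50. SI = VERO IC50 ÷ MIC (99% inhibition) against M. tuberculosis H37Rv from the BACTEC 460 radiometric assay.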
# [8] = tested on: Mycobacterium tuberculosis; assay: Antibacterial activity against Mycobacterium tuberculosis H37Rv assessed as growth inhibition at 6.25 ug/mL by BACTEC 460 radiometric assay relative to control; format: functional; settings: read-out: GI
# In short: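 M. tuberculosis H37Rv grown in BACTEC 12B medium and tested once at 6.25 μg/mL in a primary screen. Growth was read radiometrically on the BACTEC 460 system and reported as % inhibition.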
# [9] = tested on: Vero; assay: Cytotoxicity against African green monkey Vero cells; format: cell-based; settings: Chlorocebus sabaeus
# In short: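 VERO cells were exposed to serially diluted compound, starting at 10 x MIC where solubility in culture medium allowed. IC50 was determined, and the selectivity index was taken as VERO IC50 divided by the M. tuberculosis H37Rv MIC.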
# [10] = tested on: Mycobacterium tuberculosis; assay: Antibacterial activity against Mycobacterium tuberculosis H37Rv assessed as growth inhibition at 0.125 ug/mL by BACTEC 460 radiometric assay relative to control; format: functional; settings: read-out: GI
# [11] = tested on: Mycobacterium tuberculosis; assay: Antibacterial activity against Mycobacterium tuberculosis H37Rv assessed as growth inhibition; format: functional; settings: for MIC: Mycobacterium tuberculosis, H37Rv; in short: as §2
# [12] = tested on: Mycobacterium avium; assay: Antibacterial activity against Mycobacterium avium assessed as growth inhibition at 2 ug/mL relative to control; format: functional; settings: read-out: GI
# [13] = tested on: Cutibacterium acnes; assay: Induction of Propionibacterium acnes PCM 2400 replication at 3.9 to 15.6 ug/mL after 48 hrs by microplate Alamar blue assay relative to control; format: organism-based
# [14] = tested on: Cutibacterium acnes; assay: Antibacterial activity against Propionibacterium acnes PCM 2400 assessed as growth inhibition after 48 hrs by microplate Alamar blue assay; format: functional; settings: PCM 2400, 48 h
# [15] = tested on: Mycobacterium tuberculosis; assay: Antibacterial activity against Mycobacterium tuberculosis assessed as growth inhibition; format: functional
# [16] = tested on: Mycobacterium avium; assay: Antibacterial activity against Mycobacterium avium assessed as growth inhibition; format: functional
# [17] = tested on: Mycolicibacterium fortuitum; assay: Induction of Mycobacterium fortuitum PCM 672 replication at 15.6 to 31.25 ug/mL after 48 hrs by microplate Alamar blue assay relative to control; format: organism-based; in short: as §1
# [18] = tested on: Mycolicibacterium fortuitum; assay: Bacteriostatic activity against Mycobacterium fortuitum PCM 672 at 0.97 to 250 ug/mL after 48 hrs by microplate Alamar blue assay relative to control; format: functional; in short: as §1
# [19] = tested on: Mycolicibacterium fortuitum; assay: Induction of Mycobacterium fortuitum PCM 672 replication at 0.97 to 250 ug/mL after 48 hrs by microplate Alamar blue assay relative to control; format: organism-based; in short: as §1
# [20] = tested on: Cutibacterium acnes; assay: Induction of Propionibacterium acnes PCM 2400 replication at 0.97 to 250 ug/mL after 48 hrs by microplate Alamar blue assay relative to control; format: organism-based
# [21] = tested on: Cutibacterium acnes; assay: Bacteriostatic activity against Propionibacterium acnes PCM 2400 at 0.97 to 250 ug/mL after 48 hrs by microplate Alamar blue assay relative to control; format: functional
# [22] = tested on: Cutibacterium acnes; assay: Induction of Propionibacterium acnes PCM 2400 replication at 15.6 ug/mL after 48 hrs by microplate Alamar blue assay relative to control; format: organism-based
structure (smiles),measurement,setting,value
CCCCNC(=O)OCCn1sc2nc(C)cc(C)c2c1=O,growth inhibition (GI),[1],inactive
same,growth inhibition (GI),[2],inactive
same,growth inhibition (GI),[3],inactive
same,MIC50,[4],125 µg/mL
Cc1cc(C)c2c(=O)n(CN(Cc3ccccc3Cl)Cn3sc4nc(C)cc(C)c4c3=O)sc2n1,growth inhibition (GI),[2],inactive
same,growth inhibition (GI),[3],inactive
Cc1cc(C)c2c(=O)n(CC(O)CN3CCN(c4cccc(C(F)(F)F)c4)CC3)sc2n1 (stereo not drawn),growth inhibition (GI),[5],inactive
same,MIC99,[6],1.56 µg/mL
same,Selectivity Index,[7],2.69
same,inhibition of growth at 6.25 µg/mL,[8],100%
same,IC50,[9],4.2 µg/mL
CO[C@H]1/C=C/O[C@@]2(C)Oc3c(C)c(O)c4c(O)c(c(/C=N/N5CCN(C)CC5)c(O)c4c3C2=O)NC(=O)/C(C)=C\C=C\[C@H](C)[C@H](O)[C@@H](C)[C@@H](O)[C@@H](C)[C@H](OC(C)=O)[C@@H]1C [RIFAMPIN],MIC99,[6],0.125 µg/mL
same,IC50,[9],58 µg/mL
same,inhibition of growth at 0.125 µg/mL,[10],98%
Cc1cc(C)c2c(=O)n(CC(=O)N3CCN(C)CC3)sc2n1,MIC99,[6],6.25 µg/mL
same,Selectivity Index,[7],1.12
same,inhibition of growth at 6.25 µg/mL,[8],100%
same,IC50,[9],7 µg/mL
NNC(=O)c1ccncc1 [ISONIAZID],MIC50,[4],0.322 µg/mL
same,MIC90,[4],> 250 µg/mL
Cc1cc(C)c2c(=O)n(CO)sc2n1,growth inhibition (GI),[11],65%
same,MIC,[11],12.5 µg/mL
CC[C@H]1OC(=O)[C@H](C)[C@@H](O[C@H]2C[C@@](C)(OC)[C@@H](O)[C@H](C)O2)[C@H](C)[C@@H](O[C@@H]2O[C@H](C)C[C@H](N(C)C)[C@H]2O)[C@](C)(OC)C[C@@H](C)C(=O)[C@H](C)[C@@H](O)[C@]1(C)O [CLARITHROMYCIN],inhibition of growth at 2 µg/mL,[12],98%
CCCCNC(=O)OCCOc1nsc2nc(C)cc(C)c12,growth inhibition (GI),[1],inactive
same,growth inhibition (GI),[2],inactive
same,Activity,[13],> 50%
same,MIC50,[4],125 µg/mL
Cc1cc(C)c2c(=O)n(CCOCCOc3ccccc3)sc2n1,MIC99,[6],6.25 µg/mL
same,Selectivity Index,[7],0.68
same,inhibition of growth at 6.25 µg/mL,[8],100%
same,IC50,[9],4.1 µg/mL
Cc1cc(C)c2c(=O)n(CN(Cc3ccc(Cl)cc3)Cn3sc4nc(C)cc(C)c4c3=O)sc2n1,growth inhibition (GI),[2],inactive
same,growth inhibition (GI),[3],inactive
CC[C@H]1OC(=O)[C@H](C)[C@@H](O[C@H]2C[C@@](C)(OC)[C@@H](O)[C@H](C)O2)[C@H](C)[C@@H](O[C@@H]2O[C@H](C)C[C@H](N(C)C)[C@H]2O)[C@](C)(O)C[C@@H](C)C(=O)[C@H](C)[C@@H](O)[C@]1(C)O [ERYTHROMYCIN],MIC50,[14],< 1 µg/mL
same,MIC90,[14],< 1 µg/mL
Cc1cc(C)c2c(OCCOC(=O)NC(C)(C)C)nsc2n1,inhibition of growth at 6.25 µg/mL,[8],16%
Cc1cc(C)c2c(=O)n(CN3CCN(c4ccc([N+](=O)[O-])cc4)CC3)sc2n1,growth inhibition (GI),[1],inactive
same,MIC,[15],< 1 µg/mL
same,MIC,[16],< 1 µg/mL
same,growth inhibition (GI),[3],inactive
same,MIC50,[4],197 µg/mL
Cc1cc(C)c2c(=O)n(CCOC(=O)NC(C)(C)C)sc2n1,growth inhibition (GI),[2],inactive
same,MIC90,[14],3.2 µg/mL
same,Activity,[17],10%
Cc1cc(C)c2c(=O)n(CCCN3CCN(c4cccc(Cl)c4)CC3)sc2n1,growth inhibition (GI),[5],inactive
same,MIC99,[6],6.25 µg/mL
same,Selectivity Index,[7],0.53
same,inhibition of growth at 6.25 µg/mL,[8],100%
same,IC50,[9],3.3 µg/mL
Cc1cc(C)c2c(=O)n(CCN3CCN(c4ccc([N+](=O)[O-])cc4)CC3)sc2n1,inhibition (INH),[18],40%
same,growth inhibition (GI),[1],inactive
same,MIC50,[14],< 1 µg/mL
same,MIC90,[14],< 1 µg/mL
same,MIC,[15],< 1 µg/mL
same,MIC,[16],< 1 µg/mL
Cc1cc(C)c2c(OCCOCCOc3ccccc3)nsc2n1,growth inhibition (GI),[2],inactive
same,growth inhibition (GI),[3],inactive
COc1ccccc1CN(Cn1sc2nc(C)cc(C)c2c1=O)Cn1sc2nc(C)cc(C)c2c1=O,growth inhibition (GI),[2],inactive
same,MIC50,[14],38 µg/mL
same,growth inhibition (GI),[3],inactive
same,MIC50,[4],< 1 µg/mL
same,MIC90,[4],< 1 µg/mL
CCNC(=O)OCCOc1nsc2nc(C)cc(C)c12,MIC50,[14],184 µg/mL
same,Activity,[19],10%
same,inhibition of growth at 6.25 µg/mL,[8],6%
same,growth inhibition (GI),[3],inactive
Cc1cc(C)c2c(OCCOC(=O)Nc3ccccc3)nsc2n1,growth inhibition (GI),[1],inactive
same,growth inhibition (GI),[2],inactive
same,growth inhibition (GI),[3],inactive
Cc1cc(C)c2c(=O)n(CCOC(=O)Nc3ccccc3)sc2n1,inhibition (INH),[18],42%
same,growth inhibition (GI),[1],inactive
same,inhibition of growth at 6.25 µg/mL,[8],12%
same,growth inhibition (GI),[3],inactive
Cc1cc(C)c2c(=O)n(CC(O)CN3CCC(Cc4ccccc4)CC3)sc2n1 (stereo not drawn),MIC99,[6],6.25 µg/mL
same,Selectivity Index,[7],0.25
same,inhibition of growth at 6.25 µg/mL,[8],100%
same,IC50,[9],1.6 µg/mL
O=c1c2ccccc2sn1CO,growth inhibition (GI),[11],100%
same,MIC,[11],12.5 µg/mL
COc1ccc(CN(Cn2sc3nc(C)cc(C)c3c2=O)Cn2sc3nc(C)cc(C)c3c2=O)cc1,growth inhibition (GI),[2],inactive
same,Activity,[20],10%
Cc1cc(C)c2c(=O)n(CN(Cc3ccccn3)Cn3sc4nc(C)cc(C)c4c3=O)sc2n1,inhibition (INH),[21],36%
same,inhibition of growth at 6.25 µg/mL,[8],4%
same,growth inhibition (GI),[3],inactive
CCNC(=O)OCCn1sc2nc(C)cc(C)c2c1=O,MIC50,[14],6.9 µg/mL
same,inhibition of growth at 6.25 µg/mL,[8],17%
same,growth inhibition (GI),[3],inactive
Cc1cc(C)c2c(=O)n(CN(Cc3ccccc3)Cn3sc4nc(C)cc(C)c4c3=O)sc2n1,Activity,[22],10%
same,inhibition of growth at 6.25 µg/mL,[8],6%
COc1ccc(CN(Cn2sc3nc(C)cc(C)c3c2=O)Cn2sc3nc(C)cc(C)c3c2=O)cc1OC,inhibition (INH),[18],21%
same,growth inhibition (GI),[1],inactive
same,inhibition of growth at 6.25 µg/mL,[8],8%
same,Activity,[20],10%
